Measured values pooled from the literature.
Compare with care: the assays were run in different laboratories. In brackets after ≈: the same amount, converted by molar mass.

The MIC of `CN[C@H](CC(C)C)C(=O)N[C@H]1C(=O)N[C@@H](CC(N)=O)C(=O)N[C@H]2C(=O)N[C@H]3C(=O)N[C@H](C(=O)N[C@H](C(=O)O)c4cc(O)cc(O)c4-c4cc3ccc4O)[C@H](O)c3ccc(c(Cl)c3)Oc3cc2cc(c3O[C@@H]2O[C@H](CO)[C@@H](O)[C@H](O)[C@H]2O[C@H]2C[C@](C)(N)[C@H](O)[C@H](C)O2)Oc2ccc(cc2Cl)[C@H]1O` is reported as 2 µg/mL (≈ 1.38 µM) (Lactobacillus acidophilus; microbial growth, agar dilution; 48 h).
For `COC(=O)c1cc(-c2cccc(NC(=O)Nc3cccc(Br)c3)c2)on1`, the MIC was over 64 µg/mL (Escherichia coli; microbial growth, broth dilution; ATCC25922).
With `c1ccc(CCOC2CCCc3c2[nH]c2ccccc32)cc1` (centres unmarked) the MIC was 128 µg/mL (≈ 439 µM) (Micrococcus luteus; microbial growth, broth dilution; DSM1790).
`CN[C@H](CC(C)C)C(=O)N[C@H]1C(=O)N[C@@H](CC(N)=O)C(=O)N[C@H]2C(=O)N[C@H]3C(=O)N[C@H](C(=O)N[C@H](C(=O)O)c4cc(O)cc(O)c4-c4cc3ccc4O)[C@H](O)c3ccc(c(Cl)c3)Oc3cc2cc(c3O[C@@H]2O[C@H](CO)[C@@H](O)[C@H](O)[C@H]2O[C@H]2C[C@](C)(N)[C@H](O)[C@H](C)O2)Oc2ccc(cc2Cl)[C@H]1O` gave an MBC of 1 µM (≈ 1.45 µg/mL) (Staphylococcus aureus; microbial killing, broth dilution; NRS107).
`CC(C)[C@H](N)C(=O)OCCCCCn1cnc2nc(NCc3ccc(Cl)c(Cl)c3)[nH]c(=O)c21` gave an MIC of 8 µg/mL (≈ 16.1 µM) (Lactobacillus acidophilus; microbial growth, agar dilution; 48 h).
For `COC(=O)c1cc(-c2cccc(NC(=S)NC3CCCCC3)c2)on1`, the MIC was over 64 µg/mL (Escherichia coli; microbial growth, broth dilution; ATCC25922).
The MIC of `Cc1ccc2[nH]c3c(c2c1)CCCC3NCCc1ccc(O)cc1` (centres unmarked) is reported as 8 µg/mL (≈ 25 µM) (Micrococcus luteus; microbial growth, broth dilution; DSM1790).
For `O=C(O)c1cn(C2CC2)c2cc(N3CCNCC3)c(F)cc2c1=O`, the MBC was 19 µM (≈ 6.3 µg/mL) (Staphylococcus aureus; microbial killing).
